Shown are actives, neighbours in structure and some others; about 2.9% of the full set was active somewhere.
Vif imaging: HIV Vif inhibition; HEK293T cells, Vif self-association by quenched fluorescence, imaging, 24 h; inhibition, % at 7.49 µM; 340,000 compounds, 0.35% hits; AID 602346; in the data active = inhibition above about 50%, passing the limit was not always enough
rRNA inh HTS: inhibits bacterial ribosomal RNA function over humanized ribosomes; E. coli WT GFP vs humanized-ribosome RFP mutants, fluorescence, 24 h; hits give low values; DMSO median 0, no signal -100; 350,000 compounds, 1.6% hits; GFP signal change (wild-type ribosome), % (concentration not given with the values);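 active = significant combined selectivity score with lowered wild-type GFP, culture density cut under 30%, mutant RFP and density less affected; inactive = any of these conditions unmet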
FGF22 binding-1: FGF22 (human) thermal shift binding. Q9HCT0. recombinant FGF22 thermal shift, SYPRO orange fluorescence; percent of sucrose octasulfate shift, DMSO zero. activity (Tm shift, normalised), % at 9.99 µM. 340,000 compounds, 1.5% hits. AID 651658;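 active = mean Tm shift, scaled 0 neutral to 100 positive control, at about 1.3% or above, every replicate too, limit read from the data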
Target sequence (Q9HCT0 whole entry, looked up): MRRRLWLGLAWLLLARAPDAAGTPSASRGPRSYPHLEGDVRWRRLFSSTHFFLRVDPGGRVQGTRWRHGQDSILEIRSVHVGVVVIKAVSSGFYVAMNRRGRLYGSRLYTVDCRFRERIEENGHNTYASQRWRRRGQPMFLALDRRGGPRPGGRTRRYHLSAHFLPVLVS
PglD inh: blocks C. jejuni PglD acetyltransferase activity | purified PglD enzyme, DTNB colorimetric CoA detection | inhibition, % at 12.5 µM | 360,000 compounds, 0.098% hits | AID 602405; in the data active = inhibition above about 16%, passing the limit was not always enough
PGC1a acetyl inh: lowers PGC1a acetylation signal in U2OS cells. AlphaScreen anti-acetyl-lysine; with virally co-expressed GCN5 acetyltransferase. inhibition, % at 15.6 µM. 350,000 compounds, 0.17% hits;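 active = every replicate shows inhibition of at least 40%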;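 note: 0% = neutral control wells and 100% = positive control wells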
Cneo AK release: Cryptococcus neoformans lysis via adenylate kinase release | C. neoformans lysis, adenylate kinase release luminescence, 4 h; normalised: neutral wells 0, clomiphene wells 100 | lysis activity, % at 15 µM | 360,000 compounds, 0.2% hits | AID 651654;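 active = mean lysis activity across replicates of at least 80%, whatever share of replicates individually reach that level; inactive = mean lysis activity below 80%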
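Schedule: static 4 h at 37 °C with compound, 1 h detection; system: C. neoformans cells; benchmarks: Clomiphene as positive control; buffer or medium: fresh YPD medium; measure: luminescence rise reflecting yeast cell lysis; measured by: luminescent adenylate kinase detection reagent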
FGF22 binding-2: FGF22 (human) binding in thermal shift; shares compounds with FGF22 binding-1; recombinant FGF22 thermal shift, SYPRO orange fluorescence; thermal shift activity, °C (ΔTm) at 38 µM; 1,000 compounds, 2% hits; AID 720646;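 active = fitted rise in melting shift crosses a set limit at or below the top valid dose tested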
TSA no protein: shows thermal shift signal without protein, FGF22 counter-screen; shares compounds with FGF22 binding-1; 1,000 compounds, 2% hits; compound-only SYPRO orange thermal shift counter-screen, no protein; AC50, µM (titrated, usually from 38 µM);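 active = rising signal whose fitted curve reaches the 0.54 level within the top valid dose, showing a melting point, actives reach about 13 µM in these data; inactive = the rest, including activity in the opposite direction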; note: value is where the raw curve crosses a fixed level and not half-maximal
An asterisk follows results filed as active; i = inactive; u = inconclusive; x = no result given; [ ] = another dose, or the depositor's remark.

SMILES	Vif imaging	rRNA inh HTS	FGF22 binding-1	PglD inh	PGC1a acetyl inh	Cneo AK release	FGF22 binding-2	TSA no protein
Nc1nc2ccccc2n1C(=O)c1ccc(F)cc1	19.7	-26.5	0.3	x	-2.7	x	x	x
OC[C@@H]1[C@H](c2ccc(-c3cccnc3)cc2)[C@@H]2CN(Cc3ccccn3)CCCCN12	x	-1.1	1.4*	58.1	-7.4	-1.1	0.018	i
Cc1cccc(C)c1NC(=O)COn1nnc2ccc(C(F)(F)F)cc21	20.9	0.7	0.0	x	2.6	x	x	x
O=C(Cc1ccccn1)NCC[C@@H]1CC[C@@H](NC(=O)Nc2ccc(C(F)(F)F)cc2)[C@H](CO)O1	x	-2.3	-0.1	-1.4	-2.5	0.8	x	x
Cc1cccc(-c2ccc([C@H]3[C@@H](CO)N4C(=O)CN(C(=O)c5cccnc5)C[C@H]34)cc2)c1	x	-1.0	x	x	5.5	x	x	x
CC1=C2[C@@H](c3ccccc3)OB(O)C[C@@H]2n2c(=O)n(-c3ccccc3)c(=O)n2C1	x	x	1.3*	2.0	-21.9	65.2	-0.177	i
COc1ccc(OC2C(=O)N(Cc3ccc(F)cc3)C2c2ccc(OC)c(OC)c2)cc1 (stereo not given)	u	-8.8	-0.2	-0.8	-25.1	0.3	x	x
CO[C@H]1CN(C)C(=O)c2cc(NS(C)(=O)=O)ccc2OC[C@H](C)N(C(=O)C2CCCCC2)C[C@H]1C	x	-4.1	0.1	-1.1	x	2.0	x	x
Cc1nn(-c2ccccc2)c(C)c1/C=N/NC(=O)c1cc(-c2cccs2)[nH]n1	1.1	-37.9	1.6*	x	x	x	-0.167	i
CC(C)(CNS(=O)(=O)c1ccc2c(c1)OCCO2)N1CCOCC1	4.8	17.6	1.4*	2.3	6.9	-0.5	-0.061	i
CCC(=O)Nc1ccc2c(c1)OC[C@@H](C)N(C(=O)C1CCC1)C[C@H](C)[C@H](OC)CN(C)C2=O	x	0.4	0.0	1.4	-14.0	-5.2	x	x
O=C(Nc1cccc(F)c1)N1C[C@@H]2[C@H](c3ccccc31)[C@H](CO)N2C(=O)c1cccnc1	x	-4.8	1.4*	-0.8	-0.8	-7.2	0.195[42 µM]	i
COc1ccccc1OCC(=O)NNC(=O)c1c(-c2ccccc2Cl)noc1C	-0.6	4.8	0.1	x	15.3	x	x	x
CCN1[C@@H]2Cn3c(ccc(-c4ccncc4)c3=O)[C@H]1[C@@H](C(=O)NCc1ccccc1)[C@@H]2CO	x	4.4	-0.1	1.5	x	1.4	x	x
NS(=O)(=O)c1ccc(NC(=O)Nc2cccc(Cl)c2)cc1	-1.5	-19.1	2.2*	x	13.3	x	-0.043	i
Cn1c(C(=O)O)c(CC(=O)Nc2ccccc2F)c2ccccc21	x	x	x	-4.6	x	6.5	x	x
CCOc1ccc(N2C(=O)C(CC(=O)Nc3ccc(F)cc3)N(Cc3ccccn3)C2=S)cc1 (stereo not given)	-0.9	1.6	1.7*	x	-5.7	x	-0.354	i
N#CC1=C(N)Oc2ccc3ccc(O)cc3c2C1c1cccnc1 (stereo not given)	5.4	3.5	0.4	1.1	4.4	-0.6	x	x
O=C(CN1CCOCC1)N[C@H]1CC[C@@H](CCNC(=O)C2CCCCC2)O[C@@H]1CO	x	3.9	0.0	-0.7	5.5	-1.9	x	x
CC(C)CC(=O)Nc1ccc(C(=O)CN2C(=O)NC3(CCOc4ccccc43)C2=O)cc1 (stereo not given)	x	-3.0	1.9*	-3.8	x	1.5	-0.156	i
